From ChEMBL document CHEMBL1153726, “Synthesis and anticancer activity of sclerophytin-inspired hydroisobenzofurans” (Bioorg Med Chem Lett, 2009)

Legend:
[1] = test system: OVCAR-3; assay: Growth inhibition of human OVCAR-3 cells at 10 uM after 96 hrs by MTT assay; format: functional; set-up: scale not given: the % may be the effect or the level left
[2] = test system: MDA-MB-231; assay: Growth inhibition of human MDA-MB-231 cells at 10 uM after 96 hrs by MTT assay; format: functional; set-up: scale not given: the % may be the effect or the level left
[3] = test system: MDA-MB-435; assay: Growth inhibition of human MDA-MB-435 cells at 10 uM after 96 hrs by MTT assay; format: functional; set-up: scale not given: the % may be the effect or the level left
[4] = test system: SK-MEL-5; assay: Growth inhibition of human SK-MEL-5 cells at 10 uM after 96 hrs by MTT assay; format: functional; set-up: scale not given: the % may be the effect or the level left
[5] = test system: 786-0; assay: Growth inhibition of human 786-0 cells at 10 uM after 96 hrs by MTT assay; format: functional; set-up: scale not given: the % may be the effect or the level left
[6] = test system: MCF7; assay: Growth inhibition of human MCF7 cells at 10 uM after 96 hrs by MTT assay; format: functional; set-up: scale not given: the % may be the effect or the level left
[7] = test system: HOP-92; assay: Growth inhibition of human HOP92 cells at 10 uM after 96 hrs by MTT assay; format: functional; set-up: scale not given: the % may be the effect or the level left
[8] = test system: OVCAR-5; assay: Growth inhibition of human OVCAR5 cells at 10 uM after 96 hrs by MTT assay; format: functional; set-up: scale not given: the % may be the effect or the level left
[9] = test system: SK-OV-3; assay: Growth inhibition of human SKOV3 cells at 10 uM after 96 hrs by MTT assay; format: functional; set-up: scale not given: the % may be the effect or the level left
[10] = test system: MOLT-4; assay: Growth inhibition of human MOLT4 cells at 10 uM after 96 hrs by MTT assay; format: functional; set-up: scale not given: the % may be the effect or the level left
[11] = test system: T47D; assay: Growth inhibition of human T47D cells at 10 uM after 96 hrs by MTT assay; format: functional; set-up: scale not given: the % may be the effect or the level left
[12] = test system: M14; assay: Growth inhibition of human M14 cells at 10 uM after 96 hrs by MTT assay; format: functional; set-up: scale not given: the % may be the effect or the level left
[13] = test system: KM12; assay: Growth inhibition of human KM12 cells at 10 uM after 96 hrs by MTT assay; format: functional; set-up: scale not given: the % may be the effect or the level left
[14] = test system: HL-60(TB); assay: Growth inhibition of human HL-60(TB) cells at 10 uM after 96 hrs by MTT assay; format: functional; set-up: scale not given: the % may be the effect or the level left
[15] = test system: EKVX; assay: Growth inhibition of human EKVX cells at 10 uM after 96 hrs by MTT assay; format: functional; set-up: scale not given: the % may be the effect or the level left
[16] = test system: LOX IMVI; assay: Growth inhibition of human LOXIMVI cells at 10 uM after 96 hrs by MTT assay; format: functional; set-up: scale not given: the % may be the effect or the level left
[17] = test system: NCI-H322M; assay: Growth inhibition of human NCI-H322M cells at 10 uM after 96 hrs by MTT assay; format: functional; set-up: scale not given: the % may be the effect or the level left
[18] = test system: SK-MEL-2; assay: Growth inhibition of human SK-MEL-2 cells at 10 uM after 96 hrs by MTT assay; format: functional; set-up: scale not given: the % may be the effect or the level left
[19] = test system: K562; assay: Growth inhibition of human K562 cells at 10 uM after 96 hrs by MTT assay; format: functional; set-up: scale not given: the % may be the effect or the level left
[20] = test system: Malme-3M; assay: Growth inhibition of human MALME-3M cells at 10 uM after 96 hrs by MTT assay; format: functional; set-up: scale not given: the % may be the effect or the level left
[21] = test system: NCI-H23; assay: Growth inhibition of human NCI-H23 cells at 10 uM after 96 hrs by MTT assay; format: functional; set-up: scale not given: the % may be the effect or the level left
[22] = test system: OVCAR-4; assay: Growth inhibition of human OVCAR4 cells at 10 uM after 96 hrs by MTT assay; format: functional; set-up: scale not given: the % may be the effect or the level left
[23] = test system: SNB-75; assay: Growth inhibition of human SNB75 cells at 10 uM after 96 hrs by MTT assay; format: functional; set-up: scale not given: the % may be the effect or the level left
[24] = test system: NCI-H226; assay: Growth inhibition of human NCI-H226 cells at 10 uM after 96 hrs by MTT assay; format: functional; set-up: scale not given: the % may be the effect or the level left
[25] = test system: A498; assay: Growth inhibition of human A498 cells at 10 uM after 96 hrs by MTT assay; format: functional; set-up: scale not given: the % may be the effect or the level left
[26] = test system: CCRF-CEM; assay: Growth inhibition of human CCRF-CEM cells at 10 uM after 96 hrs by MTT assay; format: functional; set-up: scale not given: the % may be the effect or the level left
[27] = test system: A549; assay: Growth inhibition of human A549 cells at 10 uM after 96 hrs by MTT assay; format: functional; set-up: scale not given: the % may be the effect or the level left
[28] = test system: PC-3; assay: Growth inhibition of human PC3 cells at 10 uM after 96 hrs by MTT assay; format: functional; set-up: scale not given: the % may be the effect or the level left
[29] = test system: IGROV-1; assay: Growth inhibition of human IGROV1 cells at 10 uM after 96 hrs by MTT assay; format: functional; set-up: scale not given: the % may be the effect or the level left
[30] = test system: SF-295; assay: Growth inhibition of human SF295 cells at 10 uM after 96 hrs by MTT assay; format: functional; set-up: scale not given: the % may be the effect or the level left
[31] = test system: SK-MEL-28; assay: Growth inhibition of human SK-MEL-28 cells at 10 uM after 96 hrs by MTT assay; format: functional; set-up: scale not given: the % may be the effect or the level left
[32] = test system: SNB-19; assay: Growth inhibition of human SNB19 cells at 10 uM after 96 hrs by MTT assay; format: functional; set-up: scale not given: the % may be the effect or the level left
[33] = test system: SN12C; assay: Growth inhibition of human SN12C cells at 10 uM after 96 hrs by MTT assay; format: functional; set-up: scale not given: the % may be the effect or the level left
[34] = test system: OVCAR-8; assay: Growth inhibition of human OVCAR8 cells at 10 uM after 96 hrs by MTT assay; format: functional; set-up: scale not given: the % may be the effect or the level left
[35] = test system: SW-620; assay: Growth inhibition of human SW620 cells at 10 uM after 96 hrs by MTT assay; format: functional; set-up: scale not given: the % may be the effect or the level left
[36] = Growth inhibition of human Hs 578T cells at 10 uM after 96 hrs by MTT assay; format: functional; set-up: scale not given: the % may be the effect or the level left
[37] = test system: UACC-62; assay: Growth inhibition of human UACC62 cells at 10 uM after 96 hrs by MTT assay; format: functional; set-up: scale not given: the % may be the effect or the level left
[38] = test system: BT-549; assay: Growth inhibition of human BT549 cells at 10 uM after 96 hrs by MTT assay; format: functional; set-up: scale not given: the % may be the effect or the level left
[39] = test system: NCI-H460; assay: Growth inhibition of human NCI-H460 cells at 10 uM after 96 hrs by MTT assay; format: functional; set-up: scale not given: the % may be the effect or the level left
[40] = test system: HCC 2998; assay: Growth inhibition of human HCC2998 cells at 10 uM after 96 hrs by MTT assay; format: functional; set-up: scale not given: the % may be the effect or the level left
[41] = Antitumor activity against human KB3 cells after 96 hrs by MTT assay; format: functional, cell-based; conditions: KB3, 96 h
Summary of the method: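 Human KB-3 carcinoma cells exposed to increasing compound concentrations; viability read by MTT colorimetric assay after 96 h. Values are means of triplicate assays, expressed relative to untreated controls.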

[42] = test system: UACC-257; assay: Growth inhibition of human UACC257 cells at 10 uM after 96 hrs by MTT assay; format: functional; set-up: scale not given: the % may be the effect or the level left
[43] = test system: TK-10; assay: Growth inhibition of human TK10 cells at 10 uM after 96 hrs by MTT assay; format: functional; set-up: scale not given: the % may be the effect or the level left
[44] = test system: HOP-62; assay: Growth inhibition of human HOP62 cells at 10 uM after 96 hrs by MTT assay; format: functional; set-up: scale not given: the % may be the effect or the level left
[45] = test system: DU-145; assay: Growth inhibition of human DU145 cells at 10 uM after 96 hrs by MTT assay; format: functional; set-up: scale not given: the % may be the effect or the level left
[46] = test system: MDA-MB-468; assay: Growth inhibition of human MDA-MB-468 cells at 10 uM after 96 hrs by MTT assay; format: functional; set-up: scale not given: the % may be the effect or the level left
[47] = test system: UO-31; assay: Growth inhibition of human UO31 cells at 10 uM after 96 hrs by MTT assay; format: functional; set-up: scale not given: the % may be the effect or the level left
[48] = test system: NCI-H522; assay: Growth inhibition of human NCI-H522 cells at 10 uM after 96 hrs by MTT assay; format: functional; set-up: scale not given: the % may be the effect or the level left
[49] = test system: SR; assay: Growth inhibition of human SR cells at 10 uM after 96 hrs by MTT assay; format: functional; set-up: scale not given: the % may be the effect or the level left
[50] = test system: HCT-15; assay: Growth inhibition of human HCT15 cells at 10 uM after 96 hrs by MTT assay; format: functional; set-up: scale not given: the % may be the effect or the level left
[51] = test system: HCT-116; assay: Growth inhibition of human HCT116 cells at 10 uM after 96 hrs by MTT assay; format: functional; set-up: scale not given: the % may be the effect or the level left
[52] = test system: RXF 393; assay: Growth inhibition of human RXF393 cells at 10 uM after 96 hrs by MTT assay; format: functional; set-up: scale not given: the % may be the effect or the level left
[53] = test system: ACHN; assay: Growth inhibition of human ACHN cells at 10 uM after 96 hrs by MTT assay; format: functional; set-up: scale not given: the % may be the effect or the level left
[54] = Growth inhibition of human RPMI8266 cells at 10 uM after 96 hrs by MTT assay; format: functional; set-up: scale not given: the % may be the effect or the level left
[55] = test system: HT-29; assay: Growth inhibition of human HT-29 cells at 10 uM after 96 hrs by MTT assay; format: functional; set-up: scale not given: the % may be the effect or the level left
[56] = test system: COLO 205; assay: Growth inhibition of human COLO205 cells at 10 uM after 96 hrs by MTT assay; format: functional; set-up: scale not given: the % may be the effect or the level left
[57] = test system: NCI/ADR-RES; assay: Growth inhibition of human NCI/ADR-RES cells at 10 uM after 96 hrs by MTT assay; format: functional; set-up: scale not given: the % may be the effect or the level left
[58] = test system: SF-268; assay: Growth inhibition of human SF268 cells at 10 uM after 96 hrs by MTT assay; format: functional; set-up: scale not given: the % may be the effect or the level left
[59] = test system: SF-539; assay: Growth inhibition of human SF539 cells at 10 uM after 96 hrs by MTT assay; format: functional; set-up: scale not given: the % may be the effect or the level left
[60] = test system: U-251; assay: Growth inhibition of human U251 cells at 10 uM after 96 hrs by MTT assay; format: functional; set-up: scale not given: the % may be the effect or the level left

SMILES: C=C(C)[C@H]1CC(=O)C(C)=C2[C@@H](C(=O)OCC)O[C@@H](c3ccc(Cl)cc3Cl)[C@@H]21
- Activity [1]: 72.74%
- Activity [2]: 76.61%
- Activity [3]: 48.5%
- Activity [4]: 52.4%
- Activity [5]: 84.02%
- Activity [6]: 62.06%
- Activity [7]: 49.8%
- Activity [8]: 119.16%
- Activity [9]: 103.67%
- Activity [10]: 17.98%
- Activity [11]: 40.94%
- Activity [12]: 78.49%
- Activity [13]: 63.13%
- Activity [14]: -31.34%
- Activity [15]: 69.98%
- Activity [16]: 66.98%
- Activity [17]: 92.62%
- Activity [18]: 39.43%
- Activity [19]: 25.32%
- Activity [20]: 84.13%
- Activity [21]: 65.8%
- Activity [22]: 65.97%
- Activity [23]: 50.59%
- Activity [24]: 81.04%
- Activity [25]: 82.29%
- Activity [26]: 19.48%
- Activity [27]: 41.04%
- Activity [28]: 44.34%
- Activity [29]: 80.84%
- Activity [30]: 88.75%
- Activity [31]: 98.82%
- Activity [32]: 89.23%
- Activity [33]: 94.13%
- Activity [34]: 81.47%
- Activity [35]: 72.54%
- Activity [36]: 78.32%
- Activity [37]: 45.44%
- Activity [38]: 41.32%
- Activity [39]: 58.73%
- Activity [40]: 107.11%
- IC50 [41]: 3 µM
- Activity [42]: 51.65%
- Activity [43]: 98.26%
- Activity [44]: 84.64%
- Activity [45]: 83.07%
- Activity [46]: 13.57%
- Activity [47]: 121.05%
- Activity [48]: 9.23%
- Activity [49]: 12.69%
- Activity [50]: 71.15%
- Activity [51]: 42.99%
- Activity [52]: 69.05%
- Activity [53]: 89.8%
- Activity [54]: -4.6%
- Activity [55]: 66.3%
- Activity [56]: 94.54%
- Activity [57]: 74.31%
- Activity [58]: 78.47%
- Activity [59]: 76.69%
- Activity [60]: 53.44%
